PubChem BioAssay AID493195 (Broad Institute, 2011)
Several values for one entry are separate records, joined by “and”; a condition that tells them apart may be missing. Identical values can stand only once. Activity calls are given as the source filed them.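 The calls were made as follows: active = fitted dose curve reaching 40% activation within the tested dose range; inconclusive = no clear call, values can overlap the other calls; inactive = the rest, or activity opposite the expected rise.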

Key:
[1] = HRE-luciferase reporter activators in U2OS cells, dose response, cell-based, luminescence, U2OS HRE-luc, dry powder, set 6 (AID 493195); conditions: U2OS HRE-luciferase reporter, luminescence, HIF activation; at 38 µM (top of the series)
Procedure, shortened: (§1)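 Technique – Steady-Glo luciferase luminescence · Test system – human U2OS osteosarcoma cells stably carrying 3×HRE-luciferase reporter · Quantity – 6,000 cells per well · Doses – 8 concentrations, 3-fold steps, 7.5 mM stock · Timing – 24 h compound exposure at 37 °C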

[2] = test system: U2OS HRE-luciferase reporter, luminescence, HIF activation; assay: as above
Procedure, shortened: as §1

| SMILES | activation [1] | AC40 [2] |
| --- | --- | --- |
| O=C(NCCCO)c1cc(-c2ccccc2)on1 | 16.3% (inactive) | – |
| c1ccc(-c2nnc(-c3ccccn3)nc2NCC2CCCCC2)cc1 | – | 4.15 µM |
| Cc1ccc(CNc2nc(-c3ccccn3)nnc2-c2ccccc2)cc1C | – | 1.48 µM |
| CC1CN(Cc2ccc(O)c3ncccc23)CC(C)O1 (stereo not drawn) | 2.48% (inactive) | – |
| Cn1c(NC(=O)c2cc(-c3ccccc3)on2)nc2ccccc21 | -0.522% (inactive) | – |
| C=CCNc1nc(-c2ccccn2)nnc1-c1ccccc1 | – | 6.56 µM |
| c1ccc(-c2nnc(-c3ccccn3)nc2NCC2CC2)cc1 | – | 7.2 µM |
| COc1cccc(CNc2nc(-c3ccccn3)nnc2-c2ccccc2)c1 | – | 2.43 µM |
| c1ccc(-c2nnc(-c3ccccn3)nc2NCc2cccnc2)cc1 | – | 20.7 µM |
| CC(C)(C)CCNc1nc(-c2ccccn2)nnc1-c1ccccc1 | – | 3.35 µM and 1.68 µM |
| CCCCNC(=O)c1cc(-c2ccccc2)on1 | – | 28.5 µM |
| c1ccc(-c2ccc(CNc3nc(-c4ccccn4)nnc3-c3ccccc3)cc2)cc1 | – | 0.917 µM |
| O=C(Nc1nc2ccccc2s1)c1cc(-c2ccccc2)on1 | 0.068% (inactive) | – |
| c1ccc(-c2nnc(-c3ccccn3)nc2NCc2ccccn2)cc1 | – | 18.5 µM |
| Oc1ccc(CN2CCC3CCCCC3C2)c2cccnc12 (stereo not drawn) | – | 21.3 µM |
| c1ccc(-c2nnc(-c3ccccn3)nc2NCCc2ccccn2)cc1 | – | 10.1 µM |
| O=C(c1cc(-c2ccccc2)on1)N1CCC(N2CCOCC2)CC1 | -0.46% (inactive) | – |
| c1ccc(-c2nnc(-c3ccccn3)nc2Nc2cnc3ccccc3n2)cc1 | – | 7.11 µM |
| N#CC1(c2ccccc2)CCN(Cc2ccc(O)c3ncccc23)CC1 | 7.8% (inactive) | – |
| COc1ccc(CNc2nc(-c3ccccn3)nnc2-c2ccccc2)cc1 | – | 2.51 µM |
| OCC1CCN(c2nc(-c3ccccn3)nnc2-c2ccccc2)CC1 | – | 18.8 µM |

| SMILES | activation [1] | AC40 [2] |
| --- | --- | --- |
| O=C(Nc1nc(-c2ccccc2)cs1)c1cc(-c2ccccc2)on1 | -0.156% (inactive) | – |
| Cc1cccc(NC(=O)c2cc(-c3ccccc3)on2)n1 | -0.083% (inactive) | – |
| Clc1cccc(CNc2nc(-c3ccccn3)nnc2-c2ccccc2)c1 | – | 1.87 µM |
| Oc1ccc(CNC2Cc3ccccc3C2)c2cccnc12 | – | 32.6 µM |
| O=C(Nc1ncc2ccccc2n1)c1cc(-c2ccccc2)on1 | 0.873% (inactive) | – |
| c1ccc(-c2cccc(CNc3nc(-c4ccccn4)nnc3-c3ccccc3)c2)cc1 | – | 1.27 µM |
| Oc1ccc(CN2CCc3ccccc3C2)c2cccnc12 | 5.7% (inactive) | 5.32 µM |
| O=C(NCCN1CCCCC1)c1cc(-c2ccccc2)on1 | 0.598% (inactive) | – |
| Cn1c(-c2ccccc2)cnc1Nc1nc(-c2ccccn2)nnc1-c1ccccc1 | -1.62% (inactive) | – |
| CN1CCN(C(=O)c2cc(-c3ccccc3)on2)CC1 | -0.469% (inactive) | – |
| Cc1cccc(CNc2nc(-c3ccccn3)nnc2-c2ccccc2)c1 | – | 3.83 µM |
| O=C(NCC1CCCCC1)c1cc(-c2ccccc2)on1 | 1.39% (inactive) | – |
| O=C(NCCCCO)c1cc(-c2ccccc2)on1 | – | 24.2 µM |
| c1ccc(-c2nnc(-c3ccccn3)nc2Nc2nc3ccccc3s2)cc1 | – | 5.02 µM |
| CC(Nc1nc(-c2ccccn2)nnc1-c1ccccc1)c1ccccc1 (stereo not drawn) | – | 2.53 µM |
| COc1ccccc1N1CCN(Cc2ccc(O)c3ncccc23)CC1 | – | 33 µM |
| c1ccc(-c2cnc(Nc3nc(-c4ccccn4)nnc3-c3ccccc3)s2)cc1 | – | 31.4 µM |
| Cc1ccc(CNc2nc(-c3ccccn3)nnc2-c2ccccc2)cc1 | – | 2.72 µM |
| Cc1ccccc1CNc1nc(-c2ccccn2)nnc1-c1ccccc1 | – | 4.31 µM |
| O=C(c1cc(-c2ccccc2)on1)N1CCc2cccnc21 | -0.142% (inactive) | – |
| CN(C)CCNC(=O)c1cc(-c2ccccc2)on1 | 0.398% (inactive) | – |
